# Laboratory results as given in ChEMBL document CHEMBL1255214, “Structure-based design of imidazo[1,2-a]pyrazine derivatives as selective inhibitors of Aurora-A kinase in cells” (Bioorg Med Chem Lett, 2010).
# pIC50: −log10 of the molar value.
# Columns and labels:
# Aurora kinase A = molecular target: T1, Aurora kinase A (Homo sapiens, UniProt O14965); assay: Inhibition of human aurora A
# T1 sequence (O14965 whole entry): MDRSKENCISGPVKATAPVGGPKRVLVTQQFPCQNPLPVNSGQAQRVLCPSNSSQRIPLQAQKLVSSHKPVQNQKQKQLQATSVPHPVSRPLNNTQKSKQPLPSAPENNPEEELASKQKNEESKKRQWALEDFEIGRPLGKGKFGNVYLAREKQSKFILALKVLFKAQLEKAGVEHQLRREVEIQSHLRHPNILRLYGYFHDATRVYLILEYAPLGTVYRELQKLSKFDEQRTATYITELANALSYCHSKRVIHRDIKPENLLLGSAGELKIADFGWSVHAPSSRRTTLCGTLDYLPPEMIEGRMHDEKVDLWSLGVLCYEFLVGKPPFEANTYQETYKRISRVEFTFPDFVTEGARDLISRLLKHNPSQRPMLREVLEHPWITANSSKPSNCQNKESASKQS
# Outline: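 Recombinant human Aurora-A kinase; IC50 measured by either a Flashplate or a Filterplate assay. Values are means of two independent determinations, or mean (SD) where n >2; some are means of samples run in triplicate.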
# [1] = molecular target: T2, Aurora kinase A (Homo sapiens) (UniProt O14965); assay: Inhibition of human aurora A at 10 uM
# T2 sequence (whole entry): T1 sequence (O14965 whole entry)
# Outline: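 Recombinant human Aurora-A kinase, tested at a single concentration; percent inhibition reported as mean of samples run in triplicate.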
# HCT-116 = assay: Growth inhibition of human HCT116 cells; assay type: functional
# Outline: (§1)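 MTT read-out of cell growth, with GI50 taken from the resulting data.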
# HeLa = assay: Growth inhibition of human HeLa cells; assay type: functional; outline: as §1
# Homo sapiens = organism: Homo sapiens; assay: Selectivity ratio of IC50 for human aurora B to IC50 for human aurora A
# Aurora kinase B = Aurora kinase B (Homo sapiens, UniProt Q96GD4); assay: Inhibition of human aurora B
# Aurora kinase B, sequence (Q96GD4 whole entry): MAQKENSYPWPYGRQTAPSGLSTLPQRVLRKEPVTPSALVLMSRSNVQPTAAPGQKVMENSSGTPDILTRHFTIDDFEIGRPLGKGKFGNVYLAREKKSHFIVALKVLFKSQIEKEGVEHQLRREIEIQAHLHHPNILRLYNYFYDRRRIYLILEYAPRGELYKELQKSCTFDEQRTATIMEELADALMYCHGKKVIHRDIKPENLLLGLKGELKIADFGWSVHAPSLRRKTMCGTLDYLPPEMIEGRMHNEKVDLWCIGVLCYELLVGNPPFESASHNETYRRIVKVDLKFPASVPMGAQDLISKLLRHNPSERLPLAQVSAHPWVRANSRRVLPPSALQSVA
# Aurora kinase C = molecular target: T3, Aurora kinase C (Homo sapiens, UniProt Q9UQB9); assay: Inhibition of human aurora C
# T3 sequence (Q9UQB9 whole entry): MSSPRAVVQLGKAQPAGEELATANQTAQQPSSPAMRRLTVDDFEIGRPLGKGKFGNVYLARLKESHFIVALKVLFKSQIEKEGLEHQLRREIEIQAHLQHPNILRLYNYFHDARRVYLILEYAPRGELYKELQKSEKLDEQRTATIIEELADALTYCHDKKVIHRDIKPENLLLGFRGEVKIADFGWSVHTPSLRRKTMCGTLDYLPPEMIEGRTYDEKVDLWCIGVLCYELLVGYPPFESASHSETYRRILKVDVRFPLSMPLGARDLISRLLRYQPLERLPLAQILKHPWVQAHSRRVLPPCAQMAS
# Outline: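 Recombinant human Aurora-C kinase; IC50 measured by Filterplate assay.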
pIC50 (Aurora kinase A),inhibition [1] [%],Compound,also measured
5.14,,COc1ccc(Nc2nc(-c3cccc(NC(=O)Nc4ccccc4)c3)cn3ccnc23)cc1,
,28,COc1ccc(Nc2nc(-c3ccc(Cl)nc3)cn3ccnc23)cc1,
5.26,,COc1ccc(Nc2nc(-c3cccc(N)c3)cn3ccnc23)cc1,
5.14,,COCC(=O)Nc1cccc(-c2cn3ccnc3c(Nc3ccc(OC)cc3)n2)c1,
,30,COc1ccc(Nc2nc(-c3ccc(OC)nc3)cn3ccnc23)cc1,
,22,COc1ccc(Nc2nc(-c3cccc(NC(=O)COc4ccccc4)c3)cn3ccnc23)cc1,
5.35,,COc1ccc(Nc2nc(-c3cccc(NS(=O)(=O)c4cccnc4)c3)cn3ccnc23)cc1,
5.10,,COc1ccc(NC(=O)Nc2cccc(-c3cn4ccnc4c(Nc4ccc(OC)cc4)n3)c2)cc1,
,32,COc1ccc(Nc2nc(-c3ccc(F)nc3)cn3ccnc23)cc1,
5.54,,COc1ccc(Nc2nc(-c3cccnc3)cn3ccnc23)cc1,
5.17,,COc1ccc(Nc2nc(-c3cccc(NS(=O)(=O)c4ccc(OC)cc4)c3)cn3ccnc23)cc1,
,46,COc1ccc(Nc2nc(-c3cccc(Cl)c3)cn3ccnc23)cc1,

# The remaining lines, values behind:
Compound,pIC50 (Aurora kinase A),inhibition [1] [%],also measured
O=C(Nc1ccc(Nc2nc(-c3cccnc3)cn3ccnc23)cc1)c1ccccc1,5.43,,
CC(=O)Nc1ccc(Nc2nc(-c3cccnc3)cn3ccnc23)cc1,5.60,,
c1cncc(-c2cn3ccnc3c(Nc3ccc(N4CCOCC4)cc3)n2)c1,5.67,,
CN(c1ccccc1)c1nc(-c2cccnc2)cn2ccnc12,,27,
Cc1cnc2c(Nc3ccc(N4CCOCC4)cc3)nc(-c3cccnc3)cn12,6.68,,GI50 (HCT-116): 7.2 µM; GI50 (HeLa): 6.5 µM
Clc1ccc(Nc2nc(-c3cccnc3)cn3ccnc23)cc1,5.26,,
c1cncc(-c2cn3c(-c4cccnc4)cnc3c(Nc3ccc(N4CCOCC4)cc3)n2)c1,5.38,,
CS(=O)(=O)NCc1cccc(-c2cn3c(Cl)cnc3c(Nc3ccc(N4CCOCC4)cc3)n2)c1,,,Ratio IC50 (Homo sapiens): 70; pIC50 (Aurora kinase B): 4.98
O=C(O)c1ccc(Nc2ncc3c(n2)-c2ccc(Cl)cc2C(c2c(F)cccc2F)=NC3)cc1,,,Ratio IC50 (Homo sapiens): 90
c1cncc(-c2cn3ccnc3c(NCc3ccc(N4CCOCC4)cc3)n2)c1,,41,
COc1ccc(Nc2nc(-c3cnn(Cc4ccccc4)c3)cn3ccnc23)cc1,,38,
c1cncc(-c2cn3ccnc3c(NCCN3CCOCC3)n2)c1,,33,
c1ccc(Nc2nc(-c3cccnc3)cn3ccnc23)cc1,5.17,,
OC1CCC(Nc2nc(-c3cccnc3)cn3ccnc23)CC1 (configuration not stated),,32,
c1cncc(-c2cn3ccnc3c(NCc3ccc4c(c3)OCCO4)n2)c1,,35,
Brc1cnc2c(Nc3ccc(N4CCOCC4)cc3)nc(-c3cccnc3)cn12,6.82,,GI50 (HCT-116): 2.3 µM; GI50 (HeLa): 13.4 µM
COc1ccc(Nc2nc(-c3ccn(C)n3)cn3ccnc23)cc1,5.01,,
Clc1cnc2c(Nc3ccc(N4CCOCC4)cc3)nc(-c3cccnc3)cn12,,,pIC50 (Aurora kinase C): 5.71; GI50 (HCT-116): 3.9 µM; GI50 (HeLa): 28 µM
